In ChEMBL document CHEMBL1123490, “Synthesis and biological activities of oligo(8-bromoadenylates) as analogues of 5'-O-triphosphoadenylyl(2'----5')adenylyl(2'----5')adenosine” (J Med Chem, 1986):
pIC50: −log10 of the molar value. Values belong to the molecule of their own block, whether it stands above or below them.

Columns and labels:
Mus musculus [1] = species: Mus musculus; test: Compound measured for the stability in 20% mouse in L cell extracts in the absence of ATP at 0 min; format: functional
Mus musculus [2] = species: Mus musculus; test: Compound measured for the stability in 20% mouse in L cell extracts in the presence of ATP at 220 min; format: functional, organism-based
Mus musculus [3] = species: Mus musculus; test: Compound measured for the stability in 20% mouse in L cell extracts in the presence of ATP at 75 min; format: functional, organism-based
Mus musculus [4] = species: Mus musculus; test: Compound measured for the stability in 20% mouse in L cell extracts in the presence of ATP at 120 min; format: functional, organism-based
[5] = target: T1, 2-5A-dependent ribonuclease (Mus musculus, UniProt Q05921); test: (§1) Compound was tested for activation of RNase L by measuring concentration required for 50% inhibition of protein synthesis in mouse L cell extracts; format: cell-based
T1 sequence (Q05921 whole entry): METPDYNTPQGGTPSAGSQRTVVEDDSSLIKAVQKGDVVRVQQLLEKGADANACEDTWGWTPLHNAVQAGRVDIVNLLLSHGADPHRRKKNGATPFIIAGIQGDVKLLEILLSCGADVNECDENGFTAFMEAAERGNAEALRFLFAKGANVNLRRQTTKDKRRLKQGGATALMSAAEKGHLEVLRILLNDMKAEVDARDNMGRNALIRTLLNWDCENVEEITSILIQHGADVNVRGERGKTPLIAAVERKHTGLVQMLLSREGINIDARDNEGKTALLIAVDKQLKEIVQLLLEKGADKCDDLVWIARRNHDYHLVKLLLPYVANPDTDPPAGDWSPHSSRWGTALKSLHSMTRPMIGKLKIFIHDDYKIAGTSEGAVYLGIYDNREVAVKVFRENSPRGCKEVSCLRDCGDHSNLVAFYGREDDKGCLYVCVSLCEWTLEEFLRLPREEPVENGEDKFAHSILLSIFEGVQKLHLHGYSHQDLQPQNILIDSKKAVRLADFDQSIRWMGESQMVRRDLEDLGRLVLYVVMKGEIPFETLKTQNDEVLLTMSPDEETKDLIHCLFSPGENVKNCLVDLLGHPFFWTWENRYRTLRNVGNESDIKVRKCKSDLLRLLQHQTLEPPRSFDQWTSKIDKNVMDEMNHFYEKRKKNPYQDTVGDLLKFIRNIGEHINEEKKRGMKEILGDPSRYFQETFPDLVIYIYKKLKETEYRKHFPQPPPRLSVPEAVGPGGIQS

[6] = target: T2, 2-5A-dependent ribonuclease (Mus musculus) (UniProt Q05921); test: Binding affinity against 2-5A-dependent RNase L in mouse L cell extract using ppp5'A2p5'A2'p5'A3'[32P]pCp as a radioactive probe; format: cell-free
T2 sequence (whole entry): T1 sequence (Q05921 whole entry)
In short: (§2)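 Crude mouse L cell extract served as the RNase L source, with ppp5'A2'p5'A2'p5'A3'[32P]p5'Cp as the radioactive probe, in a competition binding assay on nitrocellulose. The value is the analogue concentration giving 50% displacement of the probe from the endonuclease–nitrocellulose complex.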

Mus musculus [7] = species: Mus musculus; test: Compound measured for the stability in 20% mouse in L cell extracts in the absence of ATP at 90 min; format: functional
[8] = target: T2, 2-5A-dependent ribonuclease (Mus musculus); test: as §1; format: cell-based
In short: (§3)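 Cell-free translation was run in mouse L cell extract programmed with EMCV RNA, with creatine kinase, amino acids and [3H]leucine added. At set times, aliquots were spotted onto filter disks presoaked in 15% trichloroacetic acid to measure incorporation. The value is the concentration giving 50% inhibition of protein synthesis.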

Mus musculus [9] = species: Mus musculus; test: Compound measured for the stability in 20% mouse in L cell extracts in the presence of ATP at 40 min; format: functional, organism-based
Mus musculus [10] = species: Mus musculus; test: Compound measured for the stability in 20% mouse in L cell extracts in the presence of ATP at 12 hr; format: functional, organism-based
Mus musculus [11] = species: Mus musculus; test: Compound measured for the stability in 20% mouse in L cell extracts in the presence of ATP at 0 min; format: functional, organism-based
[12] = target: T2, 2-5A-dependent ribonuclease (Mus musculus); test: Binding affinity against 2-5A-dependent RNase L in mouse L cell extracts using ppp5'A2p5'A2'p5'A3'[32P]pCp as a radioactive probe; format: cell-free; in short: as §2
[13] = target: T1, 2-5A-dependent ribonuclease; test: (§4) compound was tested for activation of RNase L by measuring concentration required for 50% inhibition of protein synthesis in mouse L cell extracts; format: cell-based; in short: as §3
[14] = target: T2, 2-5A-dependent ribonuclease (Mus musculus); test: as §4; format: cell-based; in short: as §3
Mus musculus [15] = species: Mus musculus; test: Compound measured for the stability in 20% mouse in L cell extracts in the absence ot ATP at 150 min; format: functional
Mus musculus [16] = species: Mus musculus; test: Compound measured for the stability in 20% mouse in L cell extracts in the presence ot ATP at 40 min.; format: functional, organism-based
Mus musculus [17] = species: Mus musculus; test: Compound measured for the stability in 20% mouse in L cell extracts in the absence ot ATP at 75 min; format: functional
Mus musculus [18] = species: Mus musculus; test: Compound measured for the stability in 20% mouse in L cell extracts in the presence ot ATP at 12 hr; format: functional, organism-based
Mus musculus [19] = species: Mus musculus; test: Compound measured for the stability in 20% mouse in L cell extracts in the absence ot ATP at 12 hr; format: functional
Mus musculus [20] = species: Mus musculus; test: Compound measured for the stability in 20% mouse in L cell extracts in the absence ot ATP at 240 min; format: functional, organism-based
Mus musculus [21] = species: Mus musculus; test: Compound measured for the stability in 20% mouse in L cell extracts in the presence of ATP at 0 min.; format: functional, organism-based
Mus musculus [22] = species: Mus musculus; test: Compound measured for the stability in 20% mouse in L cell extracts in the absence ot ATP at 40 min.; format: functional, organism-based
Mus musculus [23] = species: Mus musculus; test: Compound measured for the stability in 20% mouse in L cell extracts in the presence ot ATP at 75 min; format: functional, organism-based
Mus musculus [24] = species: Mus musculus; test: Compound measured for the stability in 20% mouse in L cell extracts in the presence ot ATP at 150 min; format: functional
Mus musculus [25] = species: Mus musculus; test: Compound measured for the stability in 20% mouse in L cell extracts in the absence ot ATP at 0 min.; format: functional
Mus musculus [26] = species: Mus musculus; test: Compound measured for the stability in 20% mouse in L cell extracts in the absence of ATP at 30 min; format: functional
Mus musculus [27] = species: Mus musculus; test: Compound measured for the stability in 20% mouse in L cell extracts in the absence of ATP at 240 min; format: functional
Mus musculus [28] = species: Mus musculus; test: Compound measured for the stability in 20% mouse in L cell extracts in the absence of ATP at 150 min; format: functional
Mus musculus [29] = species: Mus musculus; test: Compound measured for the stability in 20% mouse in L cell extracts in the absence of ATP at 120 min; format: functional
Mus musculus [30] = species: Mus musculus; test: Compound measured for the stability in 20% mouse in L cell extracts in the absence of ATP at 12 hr; format: functional

- pIC50 [5]: 6.82
- Activity [6]: 8e-09
- Relative ability [6]: 0.088
- Relative activity [8]: 0.015
SMILES: Nc1ncnc2c1nc(Br)n2[C@@H]1O[C@H](COP(=O)(O)O[C@@H]2[C@H](O)[C@@H](COP(=O)(O)O[C@@H]3[C@H](O)[C@@H](COP(=O)(O)OP(=O)(O)OP(=O)(O)O)O[C@H]3n3c(Br)nc4c(N)ncnc43)O[C@H]2n2c(Br)nc3c(N)ncnc32)[C@@H](O)[C@H]1O
- Stability (Mus musculus [1]): 48%
- Stability (Mus musculus [2]): 16%
- Stability (Mus musculus [3]): 46%
- Stability (Mus musculus [4]): 36%
- Stability (Mus musculus [7]): 3%
- Stability (Mus musculus [9]): 54%
- Stability (Mus musculus [10]): 0%
- Stability (Mus musculus [11]): 71%

- Activity [12]: 2e-08
- pIC50 [5]: 6.00
- Relative ability [6]: 0.035
- Relative activity [8]: 0.0023
SMILES: Nc1ncnc2c1nc(Br)n2[C@@H]1O[C@H](COP(=O)(O)O[C@@H]2[C@H](O)[C@@H](COP(=O)(O)O[C@@H]3[C@H](O)[C@@H](COP(=O)(O)O)O[C@H]3n3c(Br)nc4c(N)ncnc43)O[C@H]2n2c(Br)nc3c(N)ncnc32)[C@@H](O)[C@H]1O
- Stability (Mus musculus [15]): 77%
- Stability (Mus musculus [16]): 99%
- Stability (Mus musculus [17]): 82%
- Stability (Mus musculus [18]): 53%
- Stability (Mus musculus [19]): 22%
- Stability (Mus musculus [20]): 76%
- Stability (Mus musculus [21]): 100%
- Stability (Mus musculus [22]): 88%
- Stability (Mus musculus [23]): 89%
- Stability (Mus musculus [24]): 84%
- Stability (Mus musculus [25]): 100%

- pIC50 [5]: 8.64
SMILES: Nc1ncnc2c1ncn2[C@@H]1O[C@H](CO[P@](=O)(O)O[C@@H]2[C@H](O)[C@@H](CO[P@](=O)(O)O[C@@H]3[C@H](O)[C@@H](CO[P@](=O)(O)O[P@@](=O)(O)OP(=O)(O)O)O[C@H]3n3cnc4c(N)ncnc43)O[C@H]2n2cnc3c(N)ncnc32)[C@@H](O)[C@H]1O

- Activity [12]: 6e-07
- Relative ability [12]: 0.0012
- pIC50 [13]: < 4.30
- Relative activity [14]: < 5e-05
SMILES: Nc1ncnc2c1nc(Br)n2[C@@H]1O[C@H](COP(=O)(O)O[C@@H]2[C@H](O)[C@@H](COP(=O)(O)O[C@@H]3[C@H](O)[C@@H](CO)O[C@H]3n3c(Br)nc4c(N)ncnc43)O[C@H]2n2c(Br)nc3c(N)ncnc32)[C@@H](O)[C@H]1O

Second part, the molecule before the results:

SMILES: Nc1ncnc2c1ncn2[C@@H]1O[C@H](COP(=O)(O)O[C@@H]2[C@H](O)[C@@H](COP(=O)(O)O[C@@H]3[C@H](O)[C@@H](COP(=O)(O)OP(=O)(O)OP(=O)(O)O)O[C@H]3n3cnc4c(N)ncnc43)O[C@H]2n2cnc3c(N)ncnc32)[C@@H](O)[C@H]1O
- Relative activity [8]: 1

SMILES: Nc1ncnc2c1nc(Br)n2[C@@H]1O[C@H](COP(=O)(O)O[C@@H]2[C@H](O)[C@@H](COP(=O)(O)O[C@@H]3[C@H](O)[C@@H](COP(=O)(O)O[C@@H]4[C@H](O)[C@@H](COP(=O)(O)O)O[C@H]4n4c(Br)nc5c(N)ncnc54)O[C@H]3n3c(Br)nc4c(N)ncnc43)O[C@H]2n2c(Br)nc3c(N)ncnc32)[C@@H](O)[C@H]1O
- Activity [12]: 4e-09
- Relative ability [12]: 0.18
- pIC50 [13]: 6.15
- Relative activity [14]: 0.0033

SMILES: Nc1ncnc2c1nc(Br)n2[C@@H]1O[C@H](COP(=O)(O)O[C@@H]2[C@H](O)[C@@H](COP(=O)(O)O[C@@H]3[C@H](O)[C@@H](COP(=O)(O)O[C@@H]4[C@H](O)[C@@H](CO)O[C@H]4n4c(Br)nc5c(N)ncnc54)O[C@H]3n3c(Br)nc4c(N)ncnc43)O[C@H]2n2c(Br)nc3c(N)ncnc32)[C@@H](O)[C@H]1O
- Activity [12]: 3e-08
- Relative ability [12]: 0.023
- pIC50 [13]: < 3.70
- Relative activity [14]: < 1e-05

SMILES: Nc1ncnc2c1nc(Br)n2[C@@H]1O[C@H](COP(=O)(O)O[C@@H]2[C@H](O)[C@@H](COP(=O)(O)O[C@@H]3[C@H](O)[C@@H](COP(=O)(O)OP(=O)(O)O)O[C@H]3n3c(Br)nc4c(N)ncnc43)O[C@H]2n2c(Br)nc3c(N)ncnc32)[C@@H](O)[C@H]1O
- Activity [12]: 3e-09
- Relative ability [12]: 0.23
- Stability (Mus musculus [1]): 100%
- Stability (Mus musculus [2]): 70%
- Stability (Mus musculus [3]): 71%
- Stability (Mus musculus [26]): 80%
- Stability (Mus musculus [27]): 0%
- pIC50 [5]: 7.34
- Stability (Mus musculus [28]): 55%
- Stability (Mus musculus [29]): 67%
- Stability (Mus musculus [30]): 0%
- Stability (Mus musculus [7]): 70%
- Relative activity [8]: 0.05
- Stability (Mus musculus [9]): 87%
- Stability (Mus musculus [10]): 47%
- Stability (Mus musculus [11]): 100%

SMILES: Nc1ncnc2c1nc(Br)n2[C@H]1O[C@@H](COP(=O)(O)O[C@H]2[C@@H](O)[C@H](COP(=O)(O)O[C@H]3[C@@H](O)[C@H](COP(=O)(O)O[C@H]4[C@@H](O)[C@H](COP(=O)(O)O[C@H]5[C@@H](O)[C@H](COP(=O)(O)O)O[C@@H]5n5c(Br)nc6c(N)ncnc65)O[C@@H]4n4c(Br)nc5c(N)ncnc54)O[C@@H]3n3c(Br)nc4c(N)ncnc43)O[C@@H]2n2c(Br)nc3c(N)ncnc32)[C@H](O)[C@@H]1O
- Activity [12]: 3e-09
- Relative ability [12]: 0.23
- pIC50 [13]: < 4.40
- Relative activity [14]: < 6e-05
